Experimental data: ChEMBL document CHEMBL4265871, “Novel alkylated azoles as potent antifungals” (Eur J Med Chem, 2017)
Values after ≈ are worked out from the molar mass of the structure shown.

What was measured:
[1] = Selectivity index, ratio of EC50 for toxicity in human A549 cells to MIC100 for antifungal activity against Candida albicans ATCC 10231; type: cell-based; conditions: read-out: Selectivity Index
Method in brief: (§1)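 Selectivity index is the EC50 against the mammalian line (A549 or BEAS-2B) divided by the MIC against the given fungal strain.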

[2] = Selectivity index, ratio of EC50 for toxicity in human BEAS2B cells to MIC50 for antifungal activity against ITC and FLC-resistant Candida albicans ATCC MYA-90819; type: cell-based; conditions: BEAS-2B cells, read-out: Selectivity Index
Method in brief: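 Ratio of the compound's EC50 against BEAS-2B cells to its MIC against the named C. albicans strain. […] For C. albicans strains other than ATCC 10231, trailing growth meant MIC-2 was taken, meaning 50% growth inhibition.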

[3] = Selectivity index, ratio of EC50 for toxicity in human A549 cells to MIC50 for antifungal activity against ITC and FLC-resistant Candida albicans ATCC MYA-90819; type: cell-based; conditions: read-out: Selectivity Index; method in brief: as §1
[4] = test system: Candida albicans; test: Antifungal activity against Candida albicans ATCC 64124 incubated for 48 hrs by modified CLSI M27-A3 protocol based method; type: functional; conditions: ATCC 64124, 48 h
[5] = Selectivity index, ratio of EC50 for toxicity in human BEAS2B cells to MIC50 for antifungal activity against Candida glabrata ATCC 2001; type: cell-based; conditions: BEAS-2B cells, read-out: Selectivity Index; method in brief: as §1
[6] = Selectivity index, ratio of EC50 for toxicity in human A549 cells to MIC50 for antifungal activity against Candida krusei ATCC 6258
[7] = Selectivity index, ratio of EC50 for toxicity in human BEAS2B cells to MIC50 for antifungal activity against ITC and FLC-resistant Candida albicans ATCC 1237; type: cell-based; conditions: BEAS-2B cells, read-out: Selectivity Index; method in brief: as §1
[8] = test system: Aspergillus terreus; test: Antifungal activity against Aspergillus terreus ATCC MYA-3633 incubated for 48 hrs by CLSI M38-A2 protocol based method; type: functional; conditions: ATCC MYA-3633, 48 h, read-out: MIC100
[9] = test system: Nakaseomyces glabratus; test: Antifungal activity against Candida glabrata ATCC 2001 incubated for 48 hrs by modified CLSI M27-A3 protocol based method; type: functional; conditions: ATCC 2001, 48 h
[10] = Selectivity index, ratio of EC50 for toxicity in human BEAS2B cells to MIC50 for antifungal activity against Candida albicans ATCC 64124; type: cell-based; conditions: BEAS-2B cells, read-out: Selectivity Index; method in brief: as §1
[11] = Selectivity index, ratio of EC50 for toxicity in human A549 cells to MIC50 for antifungal activity against ITC and FLC-resistant Candida albicans ATCC MYA-1003; type: cell-based; conditions: read-out: Selectivity Index; method in brief: as §1
[12] = Selectivity index, ratio of […] for toxicity in human A549 cells to MIC50 for antifungal activity against Aspergillus flavus ATCC MYA-3631; type: cell-based; conditions: read-out: Selectivity Index
[13] = test system: Aspergillus nidulans; test: Antifungal activity against Aspergillus nidulans ATCC 38163 incubated for 48 hrs by CLSI M38-A2 protocol based method; type: functional; conditions: ATCC 38163, 48 h, read-out: MIC100
[14] = test system: Candida albicans; test: Antifungal activity against ITC and FLC-susceptible Candida albicans ATCC MYA-2876 incubated for 48 hrs by modified CLSI M27-A3 protocol based method; type: functional; conditions: ATCC MYA-2876, 48 h
Method in brief: (§2)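 Because these Candida strains show trailing growth, MIC-2 was read, meaning 50% growth inhibition. Caspofungin and voriconazole were tested here; other controls came from earlier work.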

[15] = Selectivity index, ratio of EC50 for toxicity in human BEAS2B cells to MIC100 for antifungal activity against Candida albicans ATCC 10231; type: cell-based; conditions: BEAS-2B cells, read-out: Selectivity Index; method in brief: as §1
[16] = Selectivity index, ratio of EC50 for toxicity in human A549 cells to MIC50 for antifungal activity against ITC and FLC-susceptible Candida albicans ATCC MYA-2876; type: cell-based; conditions: read-out: Selectivity Index; method in brief: as §1
[17] = test system: Candida albicans; test: Antifungal activity against ITC and FLC-resistant Candida albicans ATCC 1237 incubated for 48 hrs by modified CLSI M27-A3 protocol based method; type: functional; conditions: ATCC 1237, 48 h; method in brief: as §2
[18] = Selectivity index, ratio of EC50 for toxicity in human A549 cells to MIC50 for antifungal activity against ITC and FLC-resistant Candida albicans ATCC 1237; type: cell-based; conditions: read-out: Selectivity Index; method in brief: as §1
[19] = Selectivity index, ratio of EC50 for toxicity in human BEAS2B cells to MIC50 for antifungal activity against ITC and FLC-resistant Candida albicans ATCC MYA-1003; type: cell-based; conditions: BEAS-2B cells, read-out: Selectivity Index; method in brief: as §1
[20] = Selectivity index, ratio of […] for toxicity in human A549 cells to MIC50 for antifungal activity against Aspergillus nidulans ATCC 38163; type: cell-based; conditions: read-out: Selectivity Index
[21] = test system: Candida albicans; test: Antifungal activity against ITC and FLC-resistant Candida albicans ATCC MYA-90819 incubated for 48 hrs by modified CLSI M27-A3 protocol based method; type: functional; conditions: ATCC MYA-90819, 48 h
[22] = Selectivity index, ratio of EC50 for toxicity in human A549 cells to MIC50 for antifungal activity against ITC and FLC-susceptible Candida albicans ATCC MYA-2310; type: cell-based; conditions: read-out: Selectivity Index; method in brief: as §1
[23] = Selectivity index, ratio of […] for toxicity in human BEAS2B cells to MIC50 for antifungal activity against Aspergillus terreus ATCC MYA-3633; type: cell-based; conditions: BEAS-2B cells, read-out: Selectivity Index
[24] = Selectivity index, ratio of EC50 for toxicity in human A549 cells to MIC50 for antifungal activity against Candida albicans ATCC 64124; type: cell-based; conditions: read-out: Selectivity Index; method in brief: as §1
[25] = Selectivity index, ratio of […] for toxicity in human BEAS2B cells to MIC50 for antifungal activity against Aspergillus flavus ATCC MYA-3631; type: cell-based; conditions: BEAS-2B cells, read-out: Selectivity Index
[26] = test system: Candida albicans; test: Antifungal activity against ITC and FLC-susceptible Candida albicans ATCC MYA-2310 incubated for 48 hrs by modified CLSI M27-A3 protocol based method; type: functional; conditions: ATCC MYA-2310, 48 h
[27] = test system: Candida parapsilosis; test: Antifungal activity against Candida parapsilosis ATCC 22019 incubated for 48 hrs by modified CLSI M27-A3 protocol based method; type: functional; conditions: Lodderomyces parapsilosis, ATCC 22019, 48 h; read-out: MIC100
Method in brief: (§3)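 For C. albicans ATCC 10231, C. krusei ATCC 6258 and C. parapsilosis ATCC 22019, MIC-0 was read, meaning complete growth inhibition. For azole controls, MIC-2 (50% growth inhibition) was reported instead. Caspofungin and voriconazole were tested here; other controls came from earlier work.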

[28] = test system: Candida albicans; test: Antifungal activity against Candida albicans ATCC 10231 incubated for 48 hrs by modified CLSI M27-A3 protocol based method; type: functional; conditions: ATCC 10231, 48 h, read-out: MIC100; method in brief: as §3
[29] = Hemolytic activity in mouse erythrocytes assessed as hemolysis level at 125 ug/ml incubated for 1 hr at 37 degC; type: ADME, cell-based, Erythrocyte; conditions: read-out: Activity
Method in brief: (§4)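 Mouse erythrocytes incubated 1 h at 37 °C with test agents over 1.95 to 125 µg/mL. Percent lysis is read for each concentration.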

[30] = Hemolytic activity in mouse erythrocytes assessed as hemolysis level at 3.9 ug/ml incubated for 1 hr at 37 degC; type: ADME, cell-based, Erythrocyte; conditions: read-out: Activity; method in brief: as §4
[31] = Hemolytic activity in mouse erythrocytes assessed as hemolysis level at 31.3 ug/ml incubated for 1 hr at 37 degC; type: ADME, cell-based, Erythrocyte; conditions: read-out: Activity; method in brief: as §4
[32] = Hemolytic activity in mouse erythrocytes assessed as hemolysis level at 7.8 ug/ml incubated for 1 hr at 37 degC; type: ADME, cell-based, Erythrocyte; conditions: read-out: Activity; method in brief: as §4

SMILES | selectivity ratio [1] | selectivity ratio [2] | selectivity ratio [3] | MIC50 [4] | selectivity ratio [5] | selectivity ratio [6] | selectivity ratio [7] | MIC [8] | MIC50 [9] | selectivity ratio [10] | selectivity ratio [11] | selectivity ratio [12] | MIC [13] | MIC50 [14] | selectivity ratio [15] | selectivity ratio [16] | MIC50 [17] | selectivity ratio [18] | selectivity ratio [19] | selectivity ratio [20] | other results
CCCC(O)(Cn1cncn1)c1ccc(Cl)cc1Cl (stereo unspecified) | 130 | 8 | 8 | 13 µM (≈ 3.9 µg/mL) | 8 | 522 | 4 | 13 µM (≈ 3.9 µg/mL) | 13 µM (≈ 3.9 µg/mL) | 8 | 32 | 2 | 6.5 µM (≈ 1.95 µg/mL) | 6.5 µM (≈ 1.95 µg/mL) | 130 | 16 | 26 µM (≈ 7.8 µg/mL) | 4 | 32 | 16 | MIC50 [21]: 13 µM (≈ 3.9 µg/mL); selectivity ratio [22]: 8; selectivity ratio [23]: 8; selectivity ratio [24]: 8; selectivity ratio [25]: 2; MIC50 [26]: 13 µM (≈ 3.9 µg/mL); MIC [27]: < 0.1 µM; MIC [28]: 0.8 µM (≈ 0.24 µg/mL)
CCCCCCC(O)(Cn1cncn1)c1ccccc1F (stereo unspecified) | 16 | 130 | 130 | > 107 µM | 32 | 522 | 32 | 13.4 µM (≈ 3.9 µg/mL) | 3.3 µM (≈ 0.962 µg/mL) | 1 | 8 | 1 to 2 | 1.6 µM (≈ 0.466 µg/mL) | 3.3 µM (≈ 0.962 µg/mL) | 16 | 32 | 3.3 µM (≈ 0.962 µg/mL) | 32 | 8 | 65 | hemolysis at 1 h, 125 ug/ml [29]: 85.6%; hemolysis at 1 h, 3.9 ug/ml [30]: 0%; hemolysis at 1 h, 31.3 ug/ml [31]: 8.7%; MIC50 [21]: 0.82 µM (≈ 0.239 µg/mL); selectivity ratio [22]: 32; selectivity ratio [23]: 8; selectivity ratio [24]: 1; hemolysis at 1 h, 7.8 ug/ml [32]: 0%; selectivity ratio [25]: 1 to 2; MIC50 [26]: 3.3 µM (≈ 0.962 µg/mL); MIC [27]: 0.41 µM (≈ 0.119 µg/mL); MIC [28]: 6.7 µM (≈ 1.95 µg/mL)
CCCCCC(O)(Cn1cncn1)c1ccc(F)cc1 (stereo unspecified) | 8 | 34 | 32 | > 113 µM | 4 | 32 | 17 | 113 µM (≈ 31.3 µg/mL) | 28.1 µM (≈ 7.79 µg/mL) | 1 | 1 | 1 | 14.1 µM (≈ 3.91 µg/mL) | 28.1 µM (≈ 7.79 µg/mL) | 8 | 4 | 7 µM (≈ 1.94 µg/mL) | 16 | 1 | 8 | MIC50 [21]: 3.5 µM (≈ 0.971 µg/mL); selectivity ratio [22]: 8; selectivity ratio [23]: 1; selectivity ratio [24]: 1; selectivity ratio [25]: 1; MIC50 [26]: 14.1 µM (≈ 3.91 µg/mL); MIC [27]: 1.7 µM (≈ 0.471 µg/mL); MIC [28]: 14.1 µM (≈ 3.91 µg/mL)
CCCCCC(O)(Cn1cncn1)c1ccc(Cl)cc1 (stereo unspecified) | 16 | 16 | 16 | 26.5 µM (≈ 7.79 µg/mL) | 8 | 261 | 8 | > 106 µM | 13.3 µM (≈ 3.91 µg/mL) | 4 | 16 | 1 | 26.5 µM (≈ 7.79 µg/mL) | 53.1 µM (≈ 15.6 µg/mL) | 16 | 2 | 13.3 µM (≈ 3.91 µg/mL) | 8 | 16 | 4 | MIC50 [21]: 6.6 µM (≈ 1.94 µg/mL); selectivity ratio [22]: 2; selectivity ratio [23]: 1; selectivity ratio [24]: 4; selectivity ratio [25]: 1; MIC50 [26]: 53.1 µM (≈ 15.6 µg/mL); MIC [27]: 0.2 µM (≈ 0.0588 µg/mL); MIC [28]: 6.6 µM (≈ 1.94 µg/mL)
